Reference: ChEMBL document CHEMBL1123778, “Synthesis and 5-lipoxygenase inhibitory activity of 5-hydroperoxy-6,8,11,14-eicosatetraenoic acid analogues” (J Med Chem, 1987)

target: T1, Polyunsaturated fatty acid 5-lipoxygenase (Rattus norvegicus, UniProt P12527); assay: In vitro inhibitory activity against 5-lipoxygenase from rat basophilic leukemia cells.
T1 sequence (P12527 whole entry): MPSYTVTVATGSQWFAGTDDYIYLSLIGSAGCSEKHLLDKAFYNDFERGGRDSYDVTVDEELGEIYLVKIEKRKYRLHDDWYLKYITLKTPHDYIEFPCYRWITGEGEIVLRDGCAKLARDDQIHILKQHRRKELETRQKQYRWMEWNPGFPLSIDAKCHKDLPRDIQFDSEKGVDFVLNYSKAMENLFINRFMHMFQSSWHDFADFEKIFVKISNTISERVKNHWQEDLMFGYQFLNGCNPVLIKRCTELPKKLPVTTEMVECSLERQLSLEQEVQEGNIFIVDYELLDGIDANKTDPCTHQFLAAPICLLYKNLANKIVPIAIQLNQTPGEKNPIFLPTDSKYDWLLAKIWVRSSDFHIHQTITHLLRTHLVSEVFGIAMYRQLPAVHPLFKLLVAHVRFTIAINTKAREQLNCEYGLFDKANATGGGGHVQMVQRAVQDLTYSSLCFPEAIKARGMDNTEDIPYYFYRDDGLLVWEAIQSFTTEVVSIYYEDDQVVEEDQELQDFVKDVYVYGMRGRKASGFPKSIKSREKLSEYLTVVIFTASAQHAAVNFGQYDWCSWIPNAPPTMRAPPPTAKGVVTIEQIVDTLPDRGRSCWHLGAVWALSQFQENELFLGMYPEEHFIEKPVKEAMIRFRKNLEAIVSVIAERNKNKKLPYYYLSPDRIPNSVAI

| SMILES | IC50 [µM] |
| --- | --- |
| CCCCC/C=C\C/C=C\C/C=C\C=C\C(CS)CCCC(=O)O (centres undefined) | 11 |
| CCCCC/C=C\C/C=C\C/C=C\C=C\C(S)CCCC(=O)O (centres undefined) | 7.6 |
| CCCCC/C=C\C/C=C\C/C=C\C=C\C(CCCC(=O)O)OC(C)=O (centres undefined) | 68 |
| CCCCC/C=C\C/C=C\C/C=C\C=C\C(CCCC(=O)O)CCC(=O)NO (centres undefined) | 2.8 |
| CCCCC/C=C\C/C=C\C\C=C/C=C/C(CCCC(=O)O)=N/O | 11 |
| CCCCC/C=C\C/C=C\C/C=C\C=C\C(CCCO)CCCC(=O)O (centres undefined) | 97 |
| CCCCC/C=C\C/C=C\C/C=C\C=C\C(CCCC(=O)O)C(=O)NO (centres undefined) | 1.4 |
| CCCCC/C=C\C/C=C\C/C=C\C=C\C(N)CCCC(=O)O (centres undefined) | 25 |
| CCCCC/C=C\C/C=C\C/C=C\C=C\C(CCCC(=O)O)CC(=O)O (centres undefined) | 96 |
| CCCCC/C=C\C/C=C\C/C=C\C=C\C(=O)CCCC(=O)O [5-OXO-ETE] | 18 |
| CCCCC/C=C\C/C=C\C/C=C\C=C\C(CCCC(=O)O)NO (centres undefined) | 21 |
| CCCCC/C=C\C/C=C\C\C=C/C=C/C(CCCC(=O)O)=N/NC(N)=O | 7 |
| CCCCC/C=C\C/C=C\C/C=C\C=C\C1CCCC(=O)N1 (centres undefined) | 10 |
| CCCCC/C=C\C/C=C\C/C=C\C=C\C(CCS)CCCC(=O)O (centres undefined) | 25 |
| CCCCC/C=C\C/C=C\C/C=C\C=C\C1CC(=O)CC(CC(=O)O)C1 (centres undefined) | 59 |
| CCCCC/C=C\C/C=C\C/C=C\C=C\C1CCCC(=O)O1 (centres undefined) | 27 |
| CCCCC/C=C\C/C=C\C/C=C\C=C\C(CCCC(=O)O)CC(=O)NO (centres undefined) | 0.19 |
| CCCCC/C=C\C/C=C\C/C=C\C=C\C(CO)CCCC(=O)O (centres undefined) | 29 |
| CCCCC/C=C\C/C=C\C\C=C/C=C/C(CCCC(=O)O)=N/N=C(/N)S | 7.9 |
| CCCCC/C=C\C/C=C\C/C=C\C=C\C(CCCS)CCCC(=O)O (centres undefined) | 36 |
| CCCCC/C=C\C/C=C\C/C=C\C=C\C(CCO)CCCC(=O)O (centres undefined) | 22 |
| CCCCC/C=C\C/C=C\C/C=C\C=C\C(O)CCCC(=O)NO (centres undefined) | 2.1 |
| CCCCC/C=C\C/C=C\C/C=C\C/C=C\CCCC(=O)NO | 2.2 |

target: T2, Polyunsaturated fatty acid 5-lipoxygenase (Rattus norvegicus) (UniProt P12527); assay: In vitro inhibitory activity against 5-Lipoxygenase from rat basophilic leukemia cells at 30 uM concentration
T2 sequence (whole entry): T1 sequence (P12527 whole entry)
Summary of the method: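 20000g supernatant of homogenized RBL-1 cells (7.5×10^6 cell equivalents/mL) preincubated 20 min at 37 °C with inhibitor or vehicle (2% Me₂SO) in pH 6.8 BES/PIPES buffer with EDTA, NaCl, 0.7 mM CaCl₂. Reaction started with 66 μM [¹⁴C]arachidonic acid. [¹⁴C]-5-HETE counted by liquid scintillation, corrected for [³H]-5-HETE recovery. Inhibition = % reduction vs control.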

| SMILES | inhibition [%] |
| --- | --- |
| CCCCC/C=C\C/C=C\C/C=C\C=C\C1CCCC(=O)C1 (centres undefined) | 27 |
